According to ChEMBL document CHEMBL4265991:

Assays:
[1] = substrate: COc1c(C)c2c(c(O)c1C/C=C(\C)CCC(=O)O)C(=O)OC2; settings: Cryptococcus neoformans; 0.156 uM
[2] = substrate: COc1c(C)c2c(c(O)c1C/C=C(\C)CCC(=O)O)C(=O)OC2; settings: Cryptococcus neoformans; 0.078 uM
[3] = compound: O=S1(=O)C=C(Sc2nnc(-c3ccccc3)o2)c2ccccc21; test: (§1) Inhibition of recombinant Cryptococcus neoformans His-tagged IMPDH expressed in Escherichia coli BL21 (DE3) at 10 uM assessed as Km for substrate using IMP as fixed substrate at 500 uM and NAD as second substrate with varying concentrations of 31.25 to 1300 uM (reference value: 257.5 +/- 23 microM)
Outline: (§2)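 Recombinant C. neoformans IMPDH, 100 nM final, reaction started by adding enzyme. NADH production monitored at 340 nm. Inhibitor series ran from 20 to 0.31 µM; MPA tested at 312 to 39 nM. Km and Vmax fitted to the Michaelis–Menten equation; inhibition type taken from shifts in Km and Vmax.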

[4] = compound: COc1ccccc1-c1nnc(SC2=CS(=O)(=O)c3ccccc32)o1; test: as §1
Outline: as §2

[5] = compound: O=S1(=O)C=C(Sc2nnc(-c3ccccc3)o2)c2ccccc21; test: (§3) Inhibition of recombinant Cryptococcus neoformans His-tagged IMPDH expressed in Escherichia coli BL21 (DE3) at 2.5 uM assessed as Kcat for substrate using IMP as fixed substrate at 500 uM and NAD as second substrate with varying concentrations of 31.25 to 1300 uM (reference value: 21.5 /s)
Outline: as §2

[6] = compound: COc1ccccc1-c1nnc(SC2=CS(=O)(=O)c3ccccc32)o1; test: as §3
Outline: as §2

[7] = compound: O=S1(=O)C=C(Sc2nnc(-c3ccccc3)o2)c2ccccc21; test: (§4) Inhibition of recombinant Cryptococcus neoformans His-tagged IMPDH expressed in Escherichia coli BL21 (DE3) at 2.5 uM assessed as Km for substrate using IMP as fixed substrate at 500 uM and NAD as second substrate with varying concentrations of 31.25 to 1300 uM (reference value: 257.5 +/- 23 microM)
Outline: as §2

[8] = compound: COc1ccccc1-c1nnc(SC2=CS(=O)(=O)c3ccccc32)o1; test: as §4
Outline: as §2

[9] = compound: O=S1(=O)C=C(Sc2nnc(-c3ccccc3)o2)c2ccccc21; test: (§5) Inhibition of recombinant Cryptococcus neoformans His-tagged IMPDH expressed in Escherichia coli BL21 (DE3) at 2.5 uM assessed as Kcat for substrate using NAD as fixed substrate at 700 uM and IMP as second substrate with varying concentrations of 25 to 800 uM (reference value: 21.5 /s)
Outline: as §2

[10] = compound: COc1ccccc1-c1nnc(SC2=CS(=O)(=O)c3ccccc32)o1; test: as §5
Outline: as §2

[11] = substrate: COc1c(C)c2c(c(O)c1C/C=C(\C)CCC(=O)O)C(=O)OC2; settings: Cryptococcus neoformans; 0.078 uM; remark: listed apart in the source
[12] = compound: O=S1(=O)C=C(Sc2nnc(-c3ccccc3)o2)c2ccccc21; test: (§6) Inhibition of recombinant Cryptococcus neoformans His-tagged IMPDH expressed in Escherichia coli BL21 (DE3) at 2.5 uM assessed as Vmax for substrate using NAD as fixed substrate at 700 uM and IMP as second substrate with varying concentrations of 25 to 800 uM (reference value: 1.5 microM/min)
Outline: as §2

[13] = compound: COc1ccccc1-c1nnc(SC2=CS(=O)(=O)c3ccccc32)o1; test: as §6
Outline: as §2

[14] = compound: COc1ccccc1-c1nnc(SC2=CS(=O)(=O)c3ccccc32)o1; test: Inhibition of recombinant Cryptococcus neoformans His-tagged IMPDH expressed in Escherichia coli BL21 (DE3) at 0.3 uM assessed as Kcat for substrate using IMP as fixed substrate at 500 uM and NAD as second substrate with varying concentrations of 31.25 to 1300 uM (reference value: 21.5 /s)
Outline: as §2

[15] = substrate: COc1c(C)c2c(c(O)c1C/C=C(\C)CCC(=O)O)C(=O)OC2; settings: Cryptococcus neoformans; 0.078 uM; remark: listed apart in the source
[16] = compound: O=S1(=O)C=C(Sc2nnc(-c3ccccc3)o2)c2ccccc21; test: (§7) Inhibition of recombinant Cryptococcus neoformans His-tagged IMPDH expressed in Escherichia coli BL21 (DE3) at 2.5 uM assessed as Km for substrate using NAD as fixed substrate at 700 uM and IMP as second substrate with varying concentrations of 25 to 800 uM (reference value: 257.5 +/- 23 microM)
Outline: as §2

[17] = compound: COc1ccccc1-c1nnc(SC2=CS(=O)(=O)c3ccccc32)o1; test: as §7
Outline: as §2

[18] = compound: O=S1(=O)C=C(Sc2nnc(-c3ccccc3)o2)c2ccccc21; test: (§8) Inhibition of recombinant Cryptococcus neoformans His-tagged IMPDH expressed in Escherichia coli BL21 (DE3) at 0.3 uM assessed as Vmax for substrate using IMP as fixed substrate at 500 uM and NAD as second substrate with varying concentrations of 31.25 to 1300 uM (reference value: 1.5 microM/min)
Outline: as §2

[19] = compound: COc1ccccc1-c1nnc(SC2=CS(=O)(=O)c3ccccc32)o1; test: as §8
Outline: as §2

[20] = compound: O=S1(=O)C=C(Sc2nnc(-c3ccccc3)o2)c2ccccc21; test: (§9) Inhibition of recombinant Cryptococcus neoformans His-tagged IMPDH expressed in Escherichia coli BL21 (DE3) at 10 uM assessed as Kcat for substrate using IMP as fixed substrate at 500 uM and NAD as second substrate with varying concentrations of 31.25 to 1300 uM (reference value: 21.5 /s)
Outline: as §2

[21] = compound: COc1ccccc1-c1nnc(SC2=CS(=O)(=O)c3ccccc32)o1; test: as §9
Outline: as §2

[22] = substrate: COc1c(C)c2c(c(O)c1C/C=C(\C)CCC(=O)O)C(=O)OC2; settings: Cryptococcus neoformans; 0.156 uM; remark: listed apart in the source
[23] = substrate: COc1c(C)c2c(c(O)c1C/C=C(\C)CCC(=O)O)C(=O)OC2; settings: Cryptococcus neoformans; 0.156 uM; remark: listed apart in the source
[24] = substrate: COc1c(C)c2c(c(O)c1C/C=C(\C)CCC(=O)O)C(=O)OC2; settings: Cryptococcus neoformans; 0.078 uM; remark: listed apart in the source
[25] = substrate: COc1c(C)c2c(c(O)c1C/C=C(\C)CCC(=O)O)C(=O)OC2; settings: Cryptococcus neoformans; 0.039 uM
[26] = compound: O=S1(=O)C=C(Sc2nnc(-c3ccccc3)o2)c2ccccc21; test: (§10) Inhibition of recombinant Cryptococcus neoformans His-tagged IMPDH expressed in Escherichia coli BL21 (DE3) at 0.3 uM assessed as Km for substrate using NAD as fixed substrate at 700 uM and IMP as second substrate with varying concentrations of 25 to 800 uM (reference value: 257.5 +/- 23 microM)
Outline: as §2

[27] = compound: COc1ccccc1-c1nnc(SC2=CS(=O)(=O)c3ccccc32)o1; test: as §10
Outline: as §2

B1: Inosine-5'-monophosphate dehydrogenase (Cryptococcus neoformans var. neoformans serotype D (strain JEC21 /ATCC MYA-565) (Filobasidiella neoformans)), Q5KP44 (protein)
chain: MADTNPNAPPRSDSLLNPADALKYLEEYPRGDGLSLQELMDSRKNGGLTYNDFLVLPGHISFPASDVSLQSRATKNIVLNTPFLSSPMDTVTEDRMAIALALHGGLGIIHHNCSAEEQAAMVRRVKKYENGFITDPLCLGPDATVGDVLEIKAKFGFCGVPITETGAPNSKLLGIVTGRDVQFQDAETPIKSVMTTEVVTGSSPITLEKANSLLRETKKGKLPIVDSNGHLVSLVARSDLLKNQNYPYASKVPESKQLYCGAAIGTRPGDKDRLKLLAEAGLDVVVLDSSQGDSVYQIEFIKWIKQTYPKIEIIAGNVVTREQAAQLIAAGADGLRIGMGSGSICITQEVMAVGRPQGTAVYAVAEFASRFGIPCIADGGIGNIGHIAKALALGASAVMMGGLLAGTTESPGEYFYHEGKRVKVYRGMGSIEAMEHTQRGSASGKRSILNLDNAATARYFSEADAVKVAQGVSGDVADKGSINKFVPYLFTGLQHSFQDAGVKSVSELHSCARSGSLRFELRTASAQLEGGVHGLNSYTKRLFA
- Vmax [1]: 0.3 µM/min
- Vmax [2]: 0.6 µM/min
- Km [3]: 386 µM
- Km [4]: 355 µM
- kcat [5]: 1.3 s⁻¹
- kcat [6]: 1.5 s⁻¹
- Km [7]: 336 µM
- Km [8]: 358 µM
- kcat [9]: 0.9 s⁻¹
- kcat [10]: 1 s⁻¹
- kcat [11]: 0.6 s⁻¹
- Vmax [12]: 0.9 µM/min
- Vmax [13]: 1 µM/min
- kcat [14]: 1.5 s⁻¹
- Vmax [15]: 0.6 µM/min
- Km [16]: 187 µM
- Km [17]: 165 µM
- Vmax [18]: 1.5 µM/min
- Vmax [19]: 1.5 µM/min
- kcat [20]: 1 s⁻¹
- kcat [21]: 1 s⁻¹
- kcat [22]: 0.3 s⁻¹
- kcat [23]: 0.25 s⁻¹
- Km [24]: 53 µM
- Km [25]: 64 µM
- Km [26]: 92.5 µM
- Km [27]: 93 µM
